Experimental data from PubChem BioAssay AID623869 (Vanderbilt High Throughput Screening Facility, 2012).
Hit rate of the full screen: of about 2,100 compounds, about 75 (4%) were called active.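 The calls were made as follows: active = calcium fluorescence trace judged by eye to show a response, as agonist, enhancer of the glutamate response, or inhibitor; inactive = trace judged by eye to show no response.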 The full list was thinned out, with actives kept by preference.

biological target: Metabotropic glutamate receptor 8 (Rattus norvegicus) (UniProt P70579); test: rat mGlu8 modulation via Gqi9 calcium signal, confirmation, counter-screen for GIRK activator project, cell-based, HEK293 rmGlu8, Gqi9 chimera, Fluo-4 calcium (AID 623869); conditions: HEK293 rmGlu8/Gqi9 calcium flux, Fluo-4 fluorescence; glutamate at EC20 added after compound
Sequence (P70579 whole entry, looked up): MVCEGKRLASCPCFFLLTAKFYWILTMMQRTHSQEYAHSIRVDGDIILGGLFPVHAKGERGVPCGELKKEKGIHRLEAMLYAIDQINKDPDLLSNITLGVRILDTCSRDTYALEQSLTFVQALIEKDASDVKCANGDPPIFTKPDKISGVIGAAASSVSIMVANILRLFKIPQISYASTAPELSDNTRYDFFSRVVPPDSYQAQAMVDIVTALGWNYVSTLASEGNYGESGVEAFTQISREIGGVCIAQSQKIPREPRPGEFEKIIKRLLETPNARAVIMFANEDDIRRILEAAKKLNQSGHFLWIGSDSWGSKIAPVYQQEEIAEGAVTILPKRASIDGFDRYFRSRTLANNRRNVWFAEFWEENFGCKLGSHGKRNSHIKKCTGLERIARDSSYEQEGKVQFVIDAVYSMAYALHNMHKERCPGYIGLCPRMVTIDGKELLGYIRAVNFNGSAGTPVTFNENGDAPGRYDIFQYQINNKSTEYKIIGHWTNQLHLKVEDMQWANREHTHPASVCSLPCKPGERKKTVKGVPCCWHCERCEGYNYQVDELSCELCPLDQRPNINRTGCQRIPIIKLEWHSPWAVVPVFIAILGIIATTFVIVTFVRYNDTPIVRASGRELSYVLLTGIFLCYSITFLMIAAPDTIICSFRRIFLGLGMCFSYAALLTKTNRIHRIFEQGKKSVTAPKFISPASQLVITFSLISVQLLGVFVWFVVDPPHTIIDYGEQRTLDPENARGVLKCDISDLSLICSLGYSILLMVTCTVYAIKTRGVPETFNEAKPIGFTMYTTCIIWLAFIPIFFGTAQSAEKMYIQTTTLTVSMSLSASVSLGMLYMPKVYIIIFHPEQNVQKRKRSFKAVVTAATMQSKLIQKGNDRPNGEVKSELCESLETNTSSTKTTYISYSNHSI
Outline: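 System – HEK-293 cells stably expressing rat mGlu8, plus transient chimeric Gqi9 · Medium – HEPES-buffered HBSS, pH 7.4 · Also added – EC20 glutamate · Compound – one dose, 20 µM addition solution, 0.2% DMSO · Times – compound 4 min before glutamate, then 2 min recording · Measured by – Fluo-4 calcium fluorescence sampled at 1 Hz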

Structure (SMILES)	outcome
CCCCOC(=O)c1ccc(NC(=S)NC(=O)c2c(Cl)cnn2CC)cc1	inactive; 0
COC(=O)c1ccccc1NC(=S)NC(=O)COc1ccc(C)cc1	inactive; 0
O=C(N/N=C\c1cc(Br)c(Br)o1)c1cncc(Br)c1	inactive; 0
O=C(NC(=S)N1CCN(c2ccc(Cl)cc2[N+](=O)[O-])CC1)c1cccs1	inactive; 0
Cc1ccccc1C(=O)NNC(=S)NC(=O)c1ccccc1	active; 1
COc1ccc(-c2nnc(CSc3nc4ccccc4c(=O)n3C)o2)cc1OC	active; 2
O=C1NC(=S)SC1=C1CCCCCC1	inactive; 0
CCn1c(SCC(N)=O)nc2sc3c(c2c1=O)CCCC3	inactive; 0
CC(C)C1Cc2c(sc3[nH]c(=S)n(Cc4ccccc4)c(=O)c23)CO1 (stereo not drawn)	inactive; 0
CCOC(=O)c1c(NS(=O)(=O)c2ccc(Br)cc2)sc2c1CCC2	inactive; 0
CCCN(CC1CC1)C(=S)Nc1ccc(Oc2ccccc2)cc1	inactive; 0
CC(Oc1ccc(Cl)cc1Cl)C(=O)NC(=S)N1CCc2ccccc21 (stereo not drawn)	inactive; 0
Fc1cccc2sc(Nc3nnc(-c4ccco4)o3)nc12	inactive; 0
O=C(NC(=S)N1CCN(c2ccc(C(F)(F)F)cc2[N+](=O)[O-])CC1)c1cccs1	inactive; 0
Cc1cccc(NC(=S)NNC(=O)c2csc3c2CCCC3)c1	inactive; 0
O=C(c1ccco1)N1CCN(c2ncnc3scc(-c4cccs4)c23)CC1	active; 2
Cc1ccc(NC(=O)CSC(N)=O)cc1Cl	inactive; 0
S=C(Nc1ccccc1Cl)Nc1ccc(Cl)cc1Cl	inactive; 0
Cc1ccc(N2C(=S)N=C(Nc3ccccc3C)C23CCOC(C)(C)C3)cc1 (stereo not drawn)	inactive; 0
O=c1c2cc(Br)ccc2nc(-c2cccc(C(F)(F)F)c2)n1O	active; 1
O=C(Nc1nnc(-c2ccccc2Cl)o1)c1ccc(S(=O)(=O)N2CCCCCC2)cc1	inactive; 3
O=C(NC(=S)N1CCCc2ccccc21)c1ccc(Br)cc1	inactive; 0

Structure (SMILES)	outcome
O=C(N/N=C(\c1ccccc1)c1cccnc1)C(O)(c1ccccc1)c1ccccc1	inactive; 0
S=c1[nH]cnc2scc(-c3ccccc3)c12	inactive; 0
Fc1ccc2nc(-c3ccccc3)nc(SCc3nnc(-c4ccccc4)o3)c2c1	inactive; 0
CCCc1cc(-c2n[nH]c(=S)n2CC(C)C)cs1	inactive; 0
Cc1ccc2c(Cl)cc(Cl)c(OCC(=O)NCc3ccco3)c2n1	inactive; 0
CCCCCC(=O)NC(=S)NNC(=O)c1ccc([N+](=O)[O-])cc1	active; 1
Cc1ccnc(NC(=S)NC(=O)c2cccs2)c1	inactive; 0
O=C(Nc1nnc(-c2ccccc2Cl)o1)c1nc2ccccc2s1	active; 1
CC(C)CNC(=S)NC(=O)c1ccc(Cl)cc1Cl	inactive; 0
Cc1cccc(C(=O)NC(=S)NNC(=O)c2ccc(Cl)cc2)c1	active; 1
Cn1c(N2CCCC2)nc2c1c(=O)n(Cc1ccc(Cl)cc1)c(=O)n2C	active; 2
CCC(C)(C)NC(=O)C(c1ccc(F)cc1)N(Cc1ccco1)C(=O)c1cnccn1 (stereo not drawn)	inactive; 0
Cc1cccc(NC(=S)N/C(=N/S(=O)(=O)c2ccccc2)c2ccccc2)c1	inactive; 0
C=COCCNC(=O)Nc1ccc(Cl)c(Cl)c1	inactive; 4
CCCOc1ccc(C(=O)NNC(=S)NC(=O)CC)cc1	inactive; 0
C=CCN(CC=C)C(=S)NC(=O)c1ccc([N+](=O)[O-])cc1	inactive; 0
Cc1ccc(C)c(NC(=S)NNC(=O)c2cc3c(s2)CCC(C)C3)c1 (stereo not drawn)	inactive; 0
O=C(NNC(=O)c1cccs1)Nc1cccc(Cl)c1	inactive; 0
O=C(COc1ccccc1)NNC(=S)NC(=O)c1ccc(Cl)cc1Cl	active; 1
CCc1ccc(NC(=S)NNC(=O)c2ccccc2OC(F)F)cc1	inactive; 0
COC(=O)C1=NN(C(=O)c2ccc(C)cc2)C(O)(c2ccc(Cl)cc2)C1 (stereo not drawn)	inactive; 4
CCCCNC(=S)NC(=O)c1ccc([N+](=O)[O-])cc1	inactive; 0

Structure (SMILES)	outcome
O=C(COc1ccccc1)NC(=S)Nc1cccc([N+](=O)[O-])c1	inactive; 0
CSCSC1=C(C#N)C(c2ccccc2Cl)C(C(C)=O)=C(C)N1 (stereo not drawn)	inactive; 0
Cc1cc(C)n(-c2nnc(C)n2/N=C/c2ccccc2OCc2ccccc2Cl)n1	inactive; 0
Cc1ccc(C(=O)CC(=O)c2cc(Cl)ccc2O)cc1	inactive; 0
COc1ccc(NC(=O)C(=O)NNC(=O)c2cccs2)c(OC)c1	inactive; 0
Cc1ccccc1OCC(=O)NNC(=S)NC(=O)c1ccco1	active; 1
O=c1c2ccccc2[nH]c(=S)n1CCN1CCN(Cc2ccccc2)CC1	inactive; 0
CC(Oc1ccc(Cl)cc1)C(=O)NNC(=S)NC(=O)c1ccco1 (stereo not drawn)	active; 1
CCOC(=O)c1sc(NC(=S)NC(=O)c2ccco2)nc1C	inactive; 0
COc1ccccc1C(=O)NC(=S)NNC(=O)c1sc2ccccc2c1Cl	inactive; 3
Cc1ccc(/C=N/n2c(-c3cccs3)n[nH]c2=S)cc1	inactive; 0
CNC(=S)N/N=C1\C(=O)c2cccc3cccc1c23	inactive; 0
Cc1ccccc1C(=O)NNC(=S)NC(=O)c1ccc(Cl)cc1Cl	active; 1
Cc1ccc(C)c(N=C2CCCN2Cc2ccccc2)c1C#N	inactive; 0
CCOc1cc(-c2noc(-c3cccnc3)n2)ccc1OC	inactive; 0
CC(=O)Nc1ccc(C(=O)CSc2nc3ccc(C)cc3[nH]2)cc1	inactive; 0
CCC1(c2ccc(Cl)cc2)NC(=S)N(c2ccccc2)N1 (stereo not drawn)	inactive; 0
CCCc1ccc(OCC(=O)NNC(=S)NC(=O)c2ccco2)cc1	inactive; 3
CCn1c(=O)c(C(=O)NCCCO)c(O)c2ccccc21	active; 2
C=C(C)CNC(=S)Nc1nc2c(cc1C(=O)OCC)CCCC2	inactive; 0
c1csc(CCNc2ncnc3sc4c(c23)CCC4)c1	inactive; 0
Cc1sc2nc(C(C)C)nc(SCC(=O)NCc3ccco3)c2c1C	inactive; 0

Structure (SMILES)	outcome
O=C(CCc1ccccc1)NNC(=S)NC(=O)c1ccc(Cl)cc1	active; 1
Cc1onc(-c2ccccc2)c1C(=O)NC(=S)Nc1sc2c(c1C#N)CCCC2	inactive; 0
CNc1nc(Cl)nc(NC(C)(C)C)n1	active; 2
Cc1ccccc1C(=O)NC(=S)NCCc1ccccc1	active; -1
Cc1ccc(-c2cc(-c3ccccc3)[nH]c(=S)c2C#N)cc1	inactive; 0
COc1ccc(C(=O)NNC(=S)NC(=O)c2ccco2)cc1	inactive; 4
O=C(NC(=S)Nc1ccccc1N1CCOCC1)c1ccco1	inactive; 0
COC(=O)c1ccc(C(=O)NC(=S)Nc2nc3c(s2)CCCC3)cc1	inactive; 0
CCCCOc1ccc(C(=O)NNC(=S)NC(=O)CC)cc1	inactive; 0
CCC(=O)n1nc(-c2cccnc2)nc1NCc1ccc(OC)cc1	inactive; 0
COc1cc(/C=C2\SC(=S)NC2=O)ccc1OS(=O)(=O)c1ccccc1	active; 2
FC(F)(F)c1cccc(NC(=S)NCc2ccccc2)c1	inactive; 4
O=C(NC(=S)N(Cc1ccccc1)Cc1ccccc1)c1ccccc1F	inactive; 0
Cc1ccc(C)c(C(=O)c2c(C)nc3sccn23)c1	active; -1
CCCCNC(=S)NC(=O)c1ccc(Cl)cc1Cl	inactive; 0
Cc1ccc(-c2csc3ncnc(N4CCN(C(=O)c5ccccc5)CC4)c23)cc1	inactive; 0
Cc1oc(-c2ccccc2)nc1CS(=O)CC(=O)O (stereo not drawn)	inactive; 0
CCCOC(=S)NC(=O)c1sc2ccccc2c1Cl	inactive; 0
C=CCCCCCCCCc1nc(=S)[nH][nH]1	inactive; 0
COC(=O)c1ccc(CSc2nnc(Nc3ccccc3OC)s2)o1	inactive; 0
CN(C(=O)CSC1=Nc2ccccc2C2=NC(c3ccccc3)C(=O)N12)C1CCCCC1 (stereo not drawn)	inactive; 0
O=C(NC(=S)N1CCN(c2ccc(Cl)cc2[N+](=O)[O-])CC1)c1ccco1	inactive; 0

Structure (SMILES)	outcome
Cc1ccc(NC(=S)c2nc3ccccc3[nH]2)c(C)c1	inactive; 0
COc1ccccc1C1=Nn2c(nnc2C2CCCCC2)SC1	inactive; 0
Cc1ccc(C(=O)NNC(=S)NC(=O)COc2ccccc2)cc1	active; 1
Cc1cccc(NC(=S)NNC(=O)c2sccc2C)c1	inactive; 0
Cc1cccc(N=C2NC(=O)/C(=C/C=C/c3ccco3)S2)c1C	inactive; 0
FC(F)(F)c1cnc(NNC(=S)Nc2ccc(Cl)cc2)c(Cl)c1	inactive; 4
CCCn1c(=O)c2ccccc2n2c(SCC(=O)N3CCc4ccccc4C3)nnc12	inactive; 0
CC12CCC(C(=O)N(CSC(=S)N/N=C\c3ccccc3)C1=O)C2(C)C (stereo not drawn)	inactive; 0
CCOC(=S)NC(=O)c1sc2ccccc2c1Cl	inactive; 0
CC(=O)Nc1ccc(SCC(=O)c2cc(C)n(-c3ccccc3F)c2C)cc1	active; 2
Cc1cccc(C(=O)NC(=S)Nc2ccccc2C(F)(F)F)c1	inactive; 0
S=C(Nc1ccc(Oc2ccccc2)cc1)NC1CCCC1	active; 2
S=c1[nH]nc(-c2ccccn2)n1/N=C/c1ccc(Br)s1	inactive; 0
O=C(NC(=S)Nc1ccc(Oc2ccc(Cl)cc2)cc1)c1ccccc1	inactive; 0
COC(=O)c1ccc(-n2c(C)cc(C(=O)CSc3ccc(NC(C)=O)cc3)c2C)cc1	active; 2
O=C(NNC(=S)Nc1cccc2ccccc12)c1cccc(Br)c1	inactive; 0
Cc1ccc(N=C2CCCN2Cc2ccccc2)c(C#N)c1	inactive; 0
COc1cccc(-n2c(SCC(=O)NCCC3=CCCCC3)nc3n[nH]c(C)c3c2=N)c1	inactive; 0
Cc1cc(C(=O)CSc2n[nH]c(N)n2)c(C)n1-c1cc(F)ccc1F	inactive; 0
CCC1CCCCN1C(=S)NC(=O)c1ccc([N+](=O)[O-])cc1 (stereo not drawn)	inactive; 0
